Each structure is given as a SMILES string.

The subject of experiment [1] is Canis familiaris. Briefly: Effect of compound on the renal blood flow (RBF) in alpha-blocked anesthetized dogs at a dose of 100 nmol after propranolol. It counts as functional, Canis lupus familiaris, Kidney. The gist of the method: (§1)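 Phenoxybenzamine α-blocked anesthetized dogs, N=4-5/group (dopamine N=18). Doses given as renal-artery boluses; Δ renal blood flow in mL/min, mean ± SEM. SCH 23390 infused at 0.5 µg/kg/min iv, with doses repeated 5 min after infusion onset. After ≥1.5 h recovery, propranolol was given at 0.5 mg/kg ia over 15 min. The combined condition repeated SCH 23390 infusion with propranolol present.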

For experiment [2], the system named is Canis familiaris. In words: Effect of compound on the renal blood flow (RBF) in alpha-blocked anesthetized dogs at a dose of 100 nmol after SCH 23390. It counts as functional, Canis lupus familiaris, Kidney. The gist of the method:
as §1

Experiment [3] deals with Canis familiaris. In words: Effect of compound on the renal blood flow (RBF) in alpha-blocked anesthetized dogs at a dose of 300 nmol after propranolol. It counts as functional, Canis lupus familiaris, Kidney. The gist of the method: as §1
Experiment [4] concerns Canis familiaris. Briefly: Effect of compound on the renal blood flow (RBF) in alpha-blocked anesthetized dogs at a dose of 300 nmol after SCH 23390. It counts as functional, Canis lupus familiaris, Kidney. In a few lines:
as §1

Experiment [5] concerns Canis familiaris. Briefly: Compound was tested for the renal vasodilatory activity in anesthetized dog. It counts as functional, Canis lupus familiaris. Also on record: unit not given here. In a few lines: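 Dogs anesthetized and α-blocked with phenoxybenzamine, with saline infused iv during blockade. Four ascending bolus doses (3-10000 nmol) given into the renal artery in 0.2 mL isotonic saline, one test compound per dog. Maximal rise in renal blood flow was taken as % of each dog's response to 100 nmol dopamine. ED30 is the dose raising flow by 30%.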

The test system of experiment [6] is Canis familiaris. In words: Effect of compound on the renal blood flow (RBF) in alpha-blocked anesthetized dogs at a dose of 100 nmol after SCH 23390+propranolol. It counts as functional, Canis lupus familiaris, Kidney. The gist of the method:
as §1

Experiment [7] has as its system Canis familiaris. In words: Effect of compound on the renal blood flow (RBF) in alpha-blocked anesthetized dogs at a dose of 3000 nmol after SCH 23390. It counts as functional, Canis lupus familiaris, Kidney. The gist of the method:
as §1

Experiment [8] has as its system Canis familiaris. In words: Effect of compound on the renal blood flow (RBF) in alpha-blocked anesthetized dogs at a dose of 3000 nmol after propranolol. It counts as functional, Canis lupus familiaris, Kidney. The gist of the method: as §1
Experiment [9] deals with Canis familiaris. In words: Effect of compound on the renal blood flow (RBF) in alpha-blocked anesthetized dogs at a dose of 10000 nmol after SCH 23390+propranolol. It counts as functional, Canis lupus familiaris, Kidney. The gist of the method: as §1
For experiment [10], the system named is Canis familiaris. In words: Effect of compound on the renal blood flow (RBF) in alpha-blocked anesthetized dogs at a dose of 10000 nmol after propranolol. It counts as functional, Canis lupus familiaris, Kidney. The gist of the method: as §1
The test system of experiment [11] is Canis familiaris. Briefly: Effect of compound on the renal blood flow (RBF) in alpha-blocked anesthetized dogs at a dose of 10000 nmol after SCH 23390. It counts as functional, Canis lupus familiaris, Kidney. In a few lines:
as §1

The subject of experiment [12] is Canis familiaris. In words: Effect of compound on the renal blood flow (RBF) in alpha-blocked anesthetized dogs at a dose of 3000 nmol after SCH 23390+propranolol. It counts as functional, Canis lupus familiaris, Kidney. The gist of the method: as §1
Experiment [13] deals with Canis familiaris. In words: Effect of compound on the renal blood flow (RBF) in alpha-blocked anesthetized dogs at a dose of 1000 nmol after SCH 23390+propranolol. It counts as functional, Canis lupus familiaris, Kidney. The gist of the method:
as §1

Experiment [14] deals with Canis familiaris. In words: Effect of compound on the renal blood flow (RBF) in alpha-blocked anesthetized dogs at a dose of 300 nmol after SCH 23390+propranolol. It counts as functional, Canis lupus familiaris, Kidney. In a few lines: as §1
Experiment [15] concerns Canis familiaris. Briefly: Effect of compound on the renal blood flow (RBF) in alpha-blocked anesthetized dogs at a dose of 1000 nmol after propranolol. It counts as functional, Canis lupus familiaris, Kidney. The gist of the method: as §1
The test system of experiment [16] is Canis familiaris. Briefly: Effect of compound on the renal blood flow (RBF) in alpha-blocked anesthetized dogs at a dose of 1000 nmol after SCH 23390. It counts as functional, Canis lupus familiaris, Kidney. In a few lines: as §1

For `CNCCc1ccc(O)c(O)c1Cl.Cl`, the RBF in the experiment on Canis familiaris [1] was determined as 34 mL/min; in the experiment with Canis familiaris [2] it was 8 mL/min; with Canis familiaris [3] it was 49 mL/min; in the experiment on Canis familiaris [4], 15 mL/min. Also, the ED30 with Canis familiaris [5] is 11.5.
Turning to `NCCc1ccc(O)c(O)c1` [DOPAMINE], the RBF in the experiment on Canis familiaris [1] amounted to 69 mL/min; in the experiment with Canis familiaris [2], 15 mL/min; in the experiment with Canis familiaris [6], 14 mL/min.
As for `CCCNCCc1ccc(O)c(O)c1Cl.Cl`, the RBF in the experiment on Canis familiaris [7] worked out at 11 mL/min; with Canis familiaris [8] it was 11 mL/min; in the experiment on Canis familiaris [9], 5 mL/min; with Canis familiaris [10], 17 mL/min; in the experiment with Canis familiaris [11], 17 mL/min; in the experiment on Canis familiaris [12], 2 mL/min. The ED30 in the experiment with Canis familiaris [5] amounted to 2166.
For the molecule `Cl.NCCc1ccc(O)c(O)c1Cl`, the RBF with Canis familiaris [1] came out at 43 mL/min; with Canis familiaris [2], 4 mL/min. In the experiment on Canis familiaris [5], this molecule came in with an ED30 of 13.5.
For `CCNCCc1ccc(O)c(O)c1Cl.Cl`, the RBF in the experiment on Canis familiaris [13] stood at 2 mL/min; with Canis familiaris [14], 2 mL/min; in the experiment with Canis familiaris [3], 25 mL/min; in the experiment with Canis familiaris [4] it was 22 mL/min; with Canis familiaris [15] it was 40 mL/min; with Canis familiaris [16], 32 mL/min. In the experiment with Canis familiaris [5], the ED30 came out at 67.4.
